From ChEMBL document CHEMBL1128599, “Nucleoside conjugates. 14. Synthesis and antitumor activity of 1-beta-D-arabinofuranosylcytosine conjugates of ether lipids with improved water solubility” (J Med Chem, 1995)
Several values for one entry are separate records, joined by “and”; a condition that tells them apart may be missing. Identical values can stand only once.

What was measured:
Mus musculus [1] = assay: Antitumor activity at 200 mg/kg/day on a 1 day treatment schedule, qd against L1210 infected mice was expressed as increase in life span (ILS); format: functional; conditions: L1210, 24 h
Method in brief: (§1)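 Groups of 6 male DBA/2Ros mice (20–29 g) were inoculated ip on day 0 with 1 × 10⁶ L1210 cells. Conjugate was given ip as a shaken or sonicated aqueous solution from day 1, over a wide dose range. Optimal-dose results are reported as ILS = (T/C − 1) × 100 from median survival, or as 45-day survivors.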

[2] = Solubility in water determined by UV absorption at 272 nm; format: physicochemical; conditions: read-out: S
Mus musculus [3] = assay: Antitumor activity at 150 mg/kg/day on 1, 5, 9 day treatment schedule, qd against L1210 infected mice was expressed as increase in life span (ILS); format: functional; conditions: L1210, 216 h; method in brief: as §1
Mus musculus [4] = assay: Number of mice (out of 6 mice) survived after treatment with 150 mg/kg/day of compound on 1, 5, 9 day treatment schedule for 45 days; format: functional; method in brief: as §1
Mus musculus [5] = assay: Number of mice (out of 6 mice) survived after treatment with 200 mg/kg/day of compound on a 1 day treatment schedule for 45 days; format: functional; method in brief: as §1
Mus musculus [6] = assay: Number of mice (out of 6 mice) survived after treatment with 300 mg/kg/day of compound on a 1,7 day treatment schedule for 45 days; format: functional; method in brief: as §1
Mus musculus [7] = assay: Antitumor activity at 300 mg/kg/day on a 1 day treatment schedule, qd against L1210 infected mice by shaking method was expressed as increase in life span (ILS); format: functional; conditions: L1210, 24 h
Method in brief: (§2)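 Male DBA/2Ros mice (20–29 g, groups of 6) got 1 × 10⁶ L1210 leukemia cells ip on day 0. Ip treatment started day 1. Conjugate was shaken in sterile water for 2 h at room temperature, then 0.22 μm filtered. Mice were observed 45 days. Read-outs were median survival T/C with ILS = (T/C − 1) × 100, or 45-day survivors.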

Mus musculus [8] = assay: Antitumor activity at 300 mg/kg/day on a 1 day treatment schedule, qd against L1210 infected mice by sonication method was expressed as increase in life span (ILS); format: functional; conditions: L1210, 24 h
Method in brief: (§3)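 L1210 cells (1 × 10⁶) were inoculated ip into male DBA/2Ros mice (20–29 g, 6 per group) on day 0. Ip dosing began day 1. Conjugate in water suspension was sonicated 2 min (20–60 °C), then 0.22 μm filtered. Over a 45-day observation, read-outs were median survival T/C, ILS = (T/C − 1) × 100, or number alive at day 45.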

Mus musculus [9] = assay: Antitumor activity at 150 mg/kg/day on 1, 5, 9 day treatment schedule, qd against L1210 infected mice by sonication method was expressed as increase in life span (ILS); format: functional; conditions: L1210, 216 h; method in brief: as §3
Mus musculus [10] = assay: Antitumor activity at 200 mg/kg/day on a 1 day treatment schedule, qd against L1210 infected mice by sonication method was expressed as increase in life span (ILS); format: functional; conditions: L1210, 24 h; method in brief: as §3
Mus musculus [11] = assay: Antitumor activity at 150 mg/kg/day on 1, 5, 9 day treatment schedule, qd against L1210 infected mice by shaking method was expressed as increase in life span (ILS); format: functional; conditions: L1210, 216 h; method in brief: as §2
Mus musculus [12] = assay: Antitumor activity at 200 mg/kg/day on a 1 day treatment schedule, qd against L1210 infected mice by shaking method was expressed as increase in life span (ILS); format: functional; conditions: L1210, 24 h; method in brief: as §2
Mus musculus [13] = assay: Antitumor activity at 300 mg/kg/day on a 1,7 day treatment schedule, qd against L1210 infected mice by shaking method was expressed as increase in life span (ILS); format: functional; method in brief: as §2
Mus musculus [14] = assay: Number of mice (out of 6 mice) survived after treatment with 300 mg/kg/day of compound on a 1 day treatment schedule for 45 days; format: functional; method in brief: as §1
Mus musculus [15] = assay: Antitumor activity at 300 mg/Kg/day on a 1 day treatment schedule, qd against L1210 infected mice was expressed as increase in life span (ILS); format: functional; conditions: L1210, 24 h; method in brief: as §1
Mus musculus [16] = assay: Number of mice (out of 6 mice) survived after treatment with 200 mg/kg/day of compound on a 1,7 day treatment schedule for 45 days; format: functional; method in brief: as §1
Mus musculus [17] = assay: Antitumor activity at 200 mg/kg/day on a 1,7 day treatment schedule, qd against L1210 infected mice was expressed as increase in life span (ILS); format: functional; method in brief: as §1
Mus musculus [18] = assay: Number of mice (out of 6 mice) survived after treatment with 300 mg/kg/day of compound on a 1 day by shaking method treatment schedule for 45 days; format: functional; method in brief: as §2
Mus musculus [19] = assay: Number of mice (out of 6 mice) survived after treatment with 300 mg/kg/day of compound on a 1 day by sonication method treatment schedule for 45 days; format: functional; method in brief: as §3
Mus musculus [20] = assay: Number of mice (out of 6 mice) survived after treatment with 150 mg/kg/day of compound on 1, 5, 9 day by sonication method treatment schedule for 45 days; format: functional; method in brief: as §3
Mus musculus [21] = assay: Number of mice (out of 6 mice) survived after treatment with 150 mg/kg/day of compound on 1, 5, 9 day by shaking method treatment schedule for 45 days; format: functional; method in brief: as §2
Mus musculus [22] = assay: Antitumor activity at 300 mg/kg/day on a 1,7 day treatment schedule, qd against L1210 infected mice was expressed as increase in life span (ILS); format: functional; method in brief: as §1

| Compound | ILS at 200 mg/kg/day (Mus musculus [1]) | solubility [2] | ILS at 150 mg/kg/day (Mus musculus [3]) | No. of mice (Mus musculus [4]) | No. of mice (Mus musculus [5]) | No. of mice (Mus musculus [14]) | further results |
| --- | --- | --- | --- | --- | --- | --- | --- |
| CCCCCCCCCCCCCCCCOCC(COP(=O)([O-])OP(=O)([O-])OC[C@H]1OC(n2ccc(N)nc2=O)[C@@H](O)[C@@H]1O)OC(=O)CCCCCCCCCCCCCCC.[Na+].[Na+] (stereo not given in full) | > 250% | 0.13 mM | 306% | 3 | 3 |  |  |
| CCCCCCCCCCCCCCCC(=O)OC(COCCCCCCCCCCCCCC)COP(=O)([O-])OP(=O)([O-])OC[C@H]1OC(n2ccc(N)nc2=O)[C@@H](O)[C@@H]1O.[Na+].[Na+] (stereo not given in full) |  | > 43 mM |  | 3 and 5 | 2 and 1 | 4 and 2 | No. of mice (Mus musculus [6]): 1; ILS at 300 mg/kg/day (Mus musculus [7]): > 543%; ILS at 300 mg/kg/day (Mus musculus [8]): > 206%; ILS at 150 mg/kg/day (Mus musculus [9]): > 463%; ILS at 200 mg/kg/day (Mus musculus [10]): 206%; ILS at 150 mg/kg/day (Mus musculus [11]): > 350%; ILS at 200 mg/kg/day (Mus musculus [12]): 275%; ILS at 300 mg/kg/day (Mus musculus [13]): 107% |
| CCCCCCCCCCCCCCOCC(COP(=O)([O-])OP(=O)([O-])OC[C@H]1OC(n2ccc(N)nc2=O)[C@@H](O)[C@@H]1O)OC(=O)CCCCCCCCCCCCC.[Na+].[Na+] (stereo not given in full) |  | > 121 mM | 125% | 1 |  | 0 | ILS at 300 mg/kg/day (Mus musculus [15]): 178% |
| CCCCCCCCCCCCCC(=O)OC(COCCCCCCCCCCCC)COP(=O)([O-])OP(=O)([O-])OC[C@H]1OC(n2ccc(N)nc2=O)[C@@H](O)[C@@H]1O.[Na+].[Na+] (stereo not given in full) | 69% | > 146 mM | > 394% | 3 | 0 |  |  |
| CCCCCCCCCCCCCCCC(=O)OC(COCCCCCCCCCCCC)COP(=O)([O-])OP(=O)([O-])OC[C@H]1OC(n2ccc(N)nc2=O)[C@@H](O)[C@@H]1O.[Na+].[Na+] (stereo not given in full) | 128% | > 131 mM | > 313% | 3 | 0 |  | No. of mice (Mus musculus [16]): 0; ILS at 200 mg/kg/day (Mus musculus [17]): 286% |
| CCCCCCCCCCCCCCCCOCC(COP(=O)([O-])OP(=O)([O-])OC[C@H]1OC(n2ccc(N)nc2=O)[C@@H](O)[C@@H]1O)OC(=O)CCCCCCCCCCCCC.[Na+].[Na+] (stereo not given in full) |  | > 107 mM |  |  |  |  | No. of mice (Mus musculus [18]): 1; ILS at 300 mg/kg/day (Mus musculus [7]): 258%; ILS at 300 mg/kg/day (Mus musculus [8]): > 464%; ILS at 150 mg/kg/day (Mus musculus [9]): > 463%; No. of mice (Mus musculus [19]): 3; ILS at 150 mg/kg/day (Mus musculus [11]): > 463%; No. of mice (Mus musculus [20]): 4; No. of mice (Mus musculus [21]): 5 |
| CCCCCCCCCCCCCCCCOCC(COP(=O)([O-])OP(=O)([O-])OC[C@H]1OC(n2ccc(N)nc2=O)[C@@H](O)[C@@H]1O)OC(=O)CCCCCCCCCCC.[Na+].[Na+] (stereo not given in full) |  | > 132 mM | > 463% | 5 |  | 0 | ILS at 300 mg/kg/day (Mus musculus [15]): 119%; ILS at 300 mg/kg/day (Mus musculus [22]): > 350%; No. of mice (Mus musculus [16]): 3 |
